{"data": "Experimental data pooled from the literature", "effect on": "cell growth or viability", "note": "Each line is one published result; the experiments were not run side by side."}
{"Compound": "COc1ccc(CNC[C@](O)(COCc2ccc(OC)cc2)[C@@H]2CC[C@@H](C)C[C@H]2OCc2ccc(OC)cc2)cc1", "cell line": "MCF7", "method": "MTT", "tested at": "30 µM", "time": "72 h", "measurement": "inhibition", "value": "101%"}
{"Compound": "CC(=O)Nc1ccc(Oc2nnc(-c3ccc(Cl)cc3)c3ccccc23)cc1", "cell line": "MCF7", "method": "MTT", "tested at": "1.25 µM", "measurement": "cell death", "value": "93.9%"}
{"Compound": "CCOC(=O)c1nn(-c2cccc(Cl)c2)/c(=N/N=C(\\C)c2ccc(NC(=O)c3ccc(Cl)cc3)cc2)s1", "cell line": "MCF7", "method": "MTT", "tested at": "78 nM", "measurement": "viability", "value": "73.5%"}
{"Compound": "COc1ccccc1CNC[C@@](C)(O)[C@@H]1CC[C@@H](C)C[C@H]1OCc1ccccc1", "cell line": "MCF7", "method": "MTT", "tested at": "10 µM", "time": "72 h", "measurement": "inhibition", "value": "46.9%"}
{"Compound": "Cc1c(C(=O)O)ccc2c3n(nc12)[C@@H]1[C@H](C3)N(CC2CC2)[C@@]2(C(=O)Nc3cc(Cl)ccc32)[C@H]1c1cccc(Cl)c1F", "cell line": "SJSA-1", "method": "ATP luminescence", "measurement": "IC50", "value": "12 nM"}
{"Compound": "C=CC(=O)NC1CCN(c2ncc3ncnc(Nc4ccc(Oc5ccc6c(c5)ncn6C)c(C)c4)c3n2)CC1", "cell line": "SNU-398", "measurement": "EC50", "value": "36.5 nM"}
{"Compound": "O=C(Nc1ccccc1)Nc1ccc(Oc2nnc(-c3ccc(Cl)cc3)c3ccccc23)cc1", "cell line": "MCF7", "method": "MTT", "tested at": "0.625 µM", "measurement": "cell death", "value": "95.4%"}
{"Compound": "CC(=O)c1nn(-c2ccc(C)cc2)/c(=N/N=C(\\C)c2ccc(NC(=O)c3ccccc3)cc2)s1", "cell line": "MCF7", "method": "MTT", "tested at": "10 µM", "measurement": "viability", "value": "6.47%"}
